Screens as filed in PubChem BioAssay.
CHO-K1 Ca ag – nonselective activator or artifact in parental CHO-K1 cells; Fluo-8 calcium fluorescence; scaled to maximal ATP response, vehicle zero; activation, % at 3 µM; 0.48% of 360,000 active; AID 602248; in the data active means activation above about 15%;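 further: untransfected CHO-K1 host cells lacking M1 receptor as counterscreen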
CHO-K1 Ca PAM – nonselective activator or artifact in parental CHO-K1 calcium assay; ATP EC20, Fluo-8 calcium fluorescence; 0% at ATP EC20, 100% at ATP max; activation, % at 3 µM; 0.02% of 360,000 active;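 active means activation above the run cutoff, the mean activation of all test compounds plus 3 SD, cut at about 40% in these data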;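 further: peak over basal fluorescence ratio in a 140 s read after ATP addition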
OX1R antag-1 – blocks the human orexin 1 receptor; O43613; AID 485270; 1.8% of 330,000 active; inhibition, % at 6.6 µM; OX1R-expressing cells, FRET antagonist read-out; in the data active means inhibition mostly above about 38%, no sharp cut-off; inactive means mostly below about 40%;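 further: 0% = agonist challenge alone and 100% = reference antagonist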
Target sequence (O43613 whole entry, looked up): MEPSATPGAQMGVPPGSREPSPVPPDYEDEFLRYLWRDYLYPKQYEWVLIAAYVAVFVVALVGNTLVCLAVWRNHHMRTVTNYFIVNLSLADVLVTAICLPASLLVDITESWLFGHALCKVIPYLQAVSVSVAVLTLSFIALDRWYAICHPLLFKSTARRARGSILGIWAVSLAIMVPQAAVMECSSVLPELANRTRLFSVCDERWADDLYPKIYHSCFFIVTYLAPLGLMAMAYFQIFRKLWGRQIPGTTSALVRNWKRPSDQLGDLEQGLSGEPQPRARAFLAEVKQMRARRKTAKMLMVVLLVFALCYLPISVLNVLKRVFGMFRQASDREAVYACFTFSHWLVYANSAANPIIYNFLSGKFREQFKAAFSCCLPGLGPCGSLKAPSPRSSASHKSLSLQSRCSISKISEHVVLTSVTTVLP
CHO parental Ca – counter-screen for OX1R antagonists: effect in parental CHO cells. inhibition, % at 5.6 µM. 0.63% of 330,000 active. parental CHO-K1, ATP-induced calcium, Fluo-8 fluorescence;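 active means inhibition above that plate's mean sample inhibition plus 3 SD, cut at about 26% in these data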;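 further: 0% = ATP-challenged DMSO wells and 100% = DMSO wells without ATP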
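Material: Parental CHO cells | Reagent: ATP | Compound dosing: Single nominal dose of 5.6 µM per compound | Detection: Intracellular calcium via Fluo-8 no-wash fluorescent dye | Read-out: % inhibition of ATP-induced calcium mobilization | Benchmarks: Low control ATP plus DMSO, high control DMSO only | Replicates: Singlicate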
OX1R antag-2 – blocks the human orexin 1 receptor | O43613 | CHO/OX1R cells, Fluo-8 calcium fluorescence, orexin A | inhibition, % at 5 µM | 0.43% of 330,000 active;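 active means inhibition above its plate's threshold, mean inhibition of all tested compounds on the plate plus 3 SD, cut at about 37% in these data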;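 further: 0% = orexin A challenge wells and 100% = SB-334867-A antagonist wells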
CHO-K1 Ca antag – nonselective inhibitor or artifact in parental CHO-K1 cells; ATP-induced calcium, Fluo-8 fluorescence; inhibition, % at 3 µM; 0.6% of 360,000 active;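 active means inhibition above a per-plate cutoff, the plate's mean sample inhibition plus 3 SD, cut at about 24% in these data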;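 further: 0% = DMSO plus EC80 ATP and 100% = DMSO alone without ATP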
* marks the source's active call; other numbers are inactive results; x = no result shown. Shown are actives, neighbours in structure and some others; about 2.9% of the full set was active somewhere.

SMILES	CHO-K1 Ca ag	CHO-K1 Ca PAM	OX1R antag-1	CHO parental Ca	OX1R antag-2	CHO-K1 Ca antag
COc1cc(CNC(C)c2ccccc2)cc(Br)c1OCc1ccc(F)cc1 (centres undefined)	2	22	12	12	29	-10
Cc1ccc(NC2=CC(=O)C(=O)c3ccccc32)cc1	0	14	52*	-22	-21	-7
Cc1nn(CC(=O)NC2CCC(C)CC2)c(=O)c(C#N)c1C (centres undefined)	0	-9	44*	-3	-5	-5
C=C(C)Cn1c2ccc(NC(=S)NCc3ccccc3F)cc2c(=O)n1C	2	8	x	x	x	-2
CCC(C)N(C(=O)Cn1nnc(-c2ccc(F)cc2)n1)C1CCS(=O)(=O)C1 (centres undefined)	0	-10	9	2	-15	6
CCc1ccc(C(=O)NCC2COc3ccccc3O2)o1 (centres undefined)	0	17	19	-12	-18	-9
O=C(CSc1nnc(-c2cccs2)n1-c1ccccc1)N1CCCC1	1	6	9	-9	-13	-22
Cc1ccc(OCCSc2nc3ccccc3n2CCC(=O)O)cc1	1	-8	49*	-10	12	2
CCCN(CC(=O)Nc1ccccc1OC)C(=O)CN1C(=O)NC(C)(C)C1=O	0	22	x	x	x	-11
CC(C)CCC(C)NC(=O)CN1C(=O)NC(C)(c2ccc3ccccc3c2)C1=O (centres undefined)	2	-4	32	-22	-17	-2
O=C(Nc1ccc(F)cc1F)N1CCN(CCc2ccccc2)CC1	30*	17	5	4	10	-10
COc1ccc(Cc2nnc(Cl)c3ccccc23)cc1OC	4	10	19	-6	-23	-10
CC(=O)N1CCN(C(=O)COC(=O)/C=C/c2ccccc2[N+](=O)[O-])CC1	1	2	37*	1	5	-12
COc1cccc(OCC(=O)Nc2ccncc2)c1	7	14	11	-1	0	-9
COc1ccc(/C=C/c2n[nH]c(=O)c(C#N)c2C)cc1	0	4	43*	-24	-25	-9
CCc1cc(C(=O)Cc2ccccn2)c(O)cc1O	6	6	6	-6	-12	-5
Cc1c(C#N)c(O)[nH]c(=O)c1N=Nc1ccc(S(N)(=O)=O)cc1	0	4	41*	2	-8	-5
Cc1cccc(NC(=O)c2cc(-c3c(C)cc(C)cc3O)n[nH]2)c1	0	-11	18	-2	6	-2
COc1cccc(C(=O)NC2CC3CCC(C2)N3Cc2ccccc2)c1 (centres undefined)	0	11	3	-12	-13	-5
CCC(=O)N1CCC1(C)C(=O)Nc1ccc2nc(C)ccc2c1 (centres undefined)	0	13	x	x	x	-12
Cc1cc(C(=O)Nc2cccc3c2O[C@H](CN(C)CC2CC2)[C@@H](C)CN([C@H](C)CO)C3=O)n(C)n1	10	56*	15	-31	-8	-28
CCN(CC)C(=O)C1=C(C)N(CCCOC)C(=O)C(CC(=O)NCCCN(C)C)C1 (centres undefined)	0	-3	x	x	x	11
CCOC(=O)c1cnc2c([N+](=O)[O-])cnn2c1C	0	-10	21	-2	0	-2
CCCCCCCCCCn1c2c(c(=N)c3c1CCC3)CCC2	4	17	20	39	48*	18
S=C(NCCc1ccccn1)Nc1ccccc1Cl	0	-16	6	-4	-13	27*
SMILES	CHO-K1 Ca ag	CHO-K1 Ca PAM	OX1R antag-1	CHO parental Ca	OX1R antag-2	CHO-K1 Ca antag
COc1ccc(NS(=O)(=O)c2ccc3oc(SC(C)C(N)=O)nc3c2)cc1 (centres undefined)	8	-4	22	26	0	17
O=c1[nH]c(NCCO)nc2c1C1(CCCCC1)Cc1ccccc1-2	0	8	10	81*	20	-7
CC1CCc2nc(NC(=O)C3COc4ccccc4O3)sc2C1 (centres undefined)	0	-3	39*	-21	-32	6
CCOc1ccc(-c2cc(C(=O)NCc3ccc(C(F)(F)F)cc3)[nH]n2)c(C)c1	0	-8	x	x	x	0
Cc1cc2n(n1)C(c1sccc1C)Nc1c(C)cccc1-2 (centres undefined)	0	-6	13	-4	-23	25*
CCOc1ccc(CCNC(=O)COC(=O)c2ccc(OC(C)C)cc2)cc1OCC	0	-7	42	-21	-27	-16
O=C(O)c1cccc2c1C(=O)c1ccc(N3CCCCC3)cc1S2(=O)=O	3	20	11	3	-2	-8
COc1ccc(NC(=O)Cc2nnc(SCC(=O)NC3CCCC3)n2C)cc1	1	0	20	-13	-21	-9
CN(c1ccccc1)S(=O)(=O)c1ccc(NC(=O)c2ccc(F)cc2)cc1	19*	4	19	6	-8	3
COc1ccc2ccccc2c1/C=N/NC(=O)c1nnn(-c2nonc2N)c1C(C)C	1	14	60*	12	27	-22
CC(=O)Nc1sc(C)c(C)c1C(=O)OCC(=O)NC(C)c1ccccc1 (centres undefined)	2	1	x	x	x	2
COc1cc(NC(=S)Nc2cccc(C)n2)cc(OC)c1OC	1	16	20	-16	-21	-12
CC(C)OCCCNc1nc(-c2ccccc2)nc2ccccc12	3	22	51*	-17	23	-13
Cc1cc(C)cc(OCC(=O)OCC(=O)NCc2cccs2)c1	0	-11	4	0	-17	31*
O=C1c2ccccc2S(=O)(=O)N1Cc1cccc(S(=O)(=O)N2CCOCC2)c1	3	1	16	-15	-9	-4
Cc1ccc(CNC(=O)C(=O)NCC2OCCN2S(=O)(=O)c2ccc(Br)cc2)cc1 (centres undefined)	4	-5	3	-21	-21	-4
O=C(NC1CCCCC1)c1ccc([N+](=O)[O-])o1	1	8	39*	7	-20	-10
Cc1cccc(OCC(=O)NCc2n[nH]c(=O)c3ccccc23)c1	1	12	11	0	-7	0
O=C(OCc1nc2ccccc2[n+]([O-])c1C(=O)c1ccccc1)c1ccco1	1	-19	27	-26	-35	24*
Cc1ccc(/C=N/NC(=O)c2nnn(-c3nonc3N)c2C(C)C)o1	2	-26	17	-3	-5	28*
Cc1cc(OCC(=O)OCC(=O)NCc2cccs2)ccc1Cl	2	6	8	-6	-5	-11
CCCNC(=O)C1(C)CCCN(C(=O)c2ccc3snnc3c2)C1 (centres undefined)	0	5	x	x	x	-10
O=S(=O)(O)c1cccc2c(N=Nc3ccc(O)c4ncccc34)cccc12	13	-2	-6	4	-1	-2
NC(=O)c1c(NC(=O)c2ccncc2)sc2c1CCCC2	1	5	20	-11	-30	-4
Cc1nnc(-c2ccccc2)c[n+]1[O-]	0	15	56*	3	-2	-5
